How the values were obtained:
adenosine kinase = settings: read-out: IC50 adenosine kinase; cited from earlier work
tyrosine kinase TXK = target: T1, tyrosine kinase TXK (Homo sapiens, UniProt P42681); assay: Human kinome profiling, TXK; type: biochemical; settings: read-out: remaining activity TXK
T1 sequence (P42681 1-527): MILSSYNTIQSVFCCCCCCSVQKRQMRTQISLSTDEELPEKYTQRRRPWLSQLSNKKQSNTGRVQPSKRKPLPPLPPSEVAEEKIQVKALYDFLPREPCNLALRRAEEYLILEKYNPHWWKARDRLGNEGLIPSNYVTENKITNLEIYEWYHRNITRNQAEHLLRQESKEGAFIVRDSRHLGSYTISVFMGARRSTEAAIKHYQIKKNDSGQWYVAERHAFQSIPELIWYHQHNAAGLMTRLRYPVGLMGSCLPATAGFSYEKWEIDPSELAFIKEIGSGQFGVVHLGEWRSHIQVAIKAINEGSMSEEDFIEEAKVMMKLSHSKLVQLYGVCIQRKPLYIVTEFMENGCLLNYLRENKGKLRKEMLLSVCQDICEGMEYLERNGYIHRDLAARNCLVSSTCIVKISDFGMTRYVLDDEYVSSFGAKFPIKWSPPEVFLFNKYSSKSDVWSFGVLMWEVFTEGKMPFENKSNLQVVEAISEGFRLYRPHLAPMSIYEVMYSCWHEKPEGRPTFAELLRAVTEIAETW
In short: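 Human kinases profiled by commercial providers under their standard protocols; ATP within 15 μmol/L of the apparent KM for each enzyme.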

human β-cells = assay: EdU incorporation proliferation assay in dissociated human islet cells; type: cell-based
In short: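 Human islets dissociated in Accutase (5,000 IEQ/mL, 37°C, 20 min), resuspended in CMRL complete medium and seeded at ~30,000 (96-well) or ~15,000 (384-well) cells per well. EdU was present throughout the 6-day treatment, including FK506 cotreatment. Cells were fixed (3% PFA), permeabilised (0.2% Triton X-100) and stained for C-peptide and DAPI. EdU+ β-cells were scored by automated imaging and manually; 4 wells, 9 fields each; mean ± SD; two-tailed t test vs DMSO.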

[1] = system: human islet cells (all cell types); settings: cited from earlier work
DYRK1A = DYRK1A (Homo sapiens, UniProt Q13627); assay: Biochemical assay for DYRK1A activity using the purified catalytic domain
[2] = system: p27KIP phosphorylation (S10); assay: Western blot of p27KIP phosphorylation; type: cell-based, rat; settings: INS-1E cells, 24 or 48 h, 10 μmol/L harmine or 0.5 μmol/L 5-IT
In short: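 Cells were treated after overnight attachment and lysed in RIPA buffer. Western blots were probed for p27KIP S10 phosphorylation, with actin as loading control.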

## Nc1ncnc2nc(-c3ccc(N4CCOCC4)nc3)cc(-c3cccc(Br)c3)c12 [ABT-702, 4-amino-5-(3-bromophenyl)-7-(6-morpholinopyridin-3-yl)pyrido[2,3-d]pyrimidine]
Adenosine kinase
  IC50: 1.7 nM
Tyrosine kinase TXK
  remaining activity at 0.5 µM: 60%
Human β-cells; tested up to 20 μmol/L, 6-day treatment
  effect on EdU incorporation: no effect

## COC(=O)C1=C(C)NC(C)=C([N+](=O)[O-])C1c1ccccc1C(F)(F)F (stereo not shown) [Bay K8644]
[1]
  cellular proliferation in human islet cell culture: induces nonspecific cellular proliferation

## C=CC[C@@H]1/C=C(\C)C[C@H](C)C[C@H](OC)[C@H]2O[C@@](O)(C(=O)C(=O)N3CCCC[C@H]3C(=O)O[C@H](/C(C)=C/[C@@H]3CC[C@@H](O)[C@H](OC)C3)[C@H](C)[C@@H](O)CC1=O)[C@H](C)C[C@@H]2OC [FK506]
Human β-cells; 1 μmol/L FK506 with 1 μmol/L 5-IT
  effect of cotreatment on 5-IT-induced EdU-positive β-cells: completely blocked
Human β-cells; 1 μmol/L FK506 with 10 μmol/L harmine
  effect of cotreatment on harmine-induced EdU-positive β-cells: completely blocked

## COc1ccc2c3c([nH]c2c1)C(C)=NCC3 [harmaline]
DYRK1A
  activity toward DYRK1A: no activity
Human β-cells; 6-day treatment
  effect on EdU incorporation versus vehicle: no effect

## COc1ccc2c(c1)[nH]c1c(C)nccc12 [harmine]
[2]
  p27KIP phosphorylation: decrease
Human β-cells; 5 and 10 μmol/L, 6-day treatment
  effect on EdU-positive cells: dose-dependent increase
